An excerpt weighted towards active compounds, which were near 4.9% of everything screened.
HSF1 activator – increases HSF-1 driven luciferase reporter signal. NIH3T3-HGL HSF-1 luciferase reporter, MG132, 8 h; 100% = twice DMSO control signal. activation, % at 9 µM. hit rate 1.7% among 300,000;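 active = mean replicate activation of at least 50% with a set share of replicates each reaching 50%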;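 note: 0% = median of the neutral control wells and 100% = twice that signal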
CHT allo act – allosterically activates the human high affinity choline transporter | CHT-expressing cells, membrane potential dye, choline EC20; active compounds read high; LV-AA mutant CHT in HEK293 cells | B-score at 10 µM | hit rate 0.49% among 310,000;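 active = initial fluorescence not abnormally high and integrated response B-score, plate-corrected, over 3 SD above library mean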
Target sequence (Q9GZV3 whole entry, looked up): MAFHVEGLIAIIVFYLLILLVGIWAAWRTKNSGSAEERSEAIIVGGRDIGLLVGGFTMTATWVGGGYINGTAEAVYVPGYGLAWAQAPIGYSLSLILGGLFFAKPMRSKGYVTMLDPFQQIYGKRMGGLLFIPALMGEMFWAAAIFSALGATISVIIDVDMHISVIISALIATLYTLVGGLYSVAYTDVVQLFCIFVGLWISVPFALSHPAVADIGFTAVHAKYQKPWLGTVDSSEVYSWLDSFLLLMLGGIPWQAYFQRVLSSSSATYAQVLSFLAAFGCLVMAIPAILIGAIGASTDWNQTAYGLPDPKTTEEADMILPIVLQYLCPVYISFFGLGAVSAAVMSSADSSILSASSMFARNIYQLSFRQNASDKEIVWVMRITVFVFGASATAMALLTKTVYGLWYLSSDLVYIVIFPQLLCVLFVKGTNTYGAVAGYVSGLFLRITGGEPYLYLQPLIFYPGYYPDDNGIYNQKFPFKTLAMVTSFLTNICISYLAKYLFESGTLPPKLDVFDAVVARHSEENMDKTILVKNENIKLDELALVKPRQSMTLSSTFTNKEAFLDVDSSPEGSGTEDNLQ
Hep lipid drop – hepatic lipid droplet formation modulation; AID 1656; hit rate 0.4% among 240,000; AML12 mouse hepatocytes, oleate lipid droplets, BODIPY imaging; inhibition, % at 6.5 µM;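 active = lipid droplet intensity inhibited by at least 50%, with more than 500 cells counted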
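Test system: AML12 mouse liver cells; schedule: overnight exposure; technique: high-content imaging of BODIPY-stained droplets and DAPI nuclei; read-out: % inhibition of corrected integrated BODIPY droplet signal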
HSF1 inh – HSF1 inhibition; NIH3T3-HGL HSE-luciferase, MG132-induced, luminescence 8 h; active compounds read low; activity change, negative = inhibition, % at 7.5 µM (by protocol); hit rate 0.77% among 300,000;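 active = more than half of replicate wells show activity change below -50%, luminescence cut by over half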;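 note: luciferase reports HSF-1 transcriptional activity via heat shock element; 0% = median of DMSO wells and -100% = zero luminescence signal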
CHT block – inhibits the human high affinity choline transporter; B-score at 10 µM; Q9GZV3; hit rate 0.86% among 310,000; CHT-expressing cells, membrane potential dye, choline response; active compounds read low;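 active = B-score over 3 SD under the library average, and starting fluorescence ratio not unusually high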;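 note: choline stimulus applied at its EC90 after an EC20 pre-addition; B-score computed on integrated fluorescence ratio after choline addition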
PHOSPHO1 inh – inhibitors of human PHOSPHO1 phosphatase; AID 1565; inhibition, % at 13.3 µM; hit rate 1.1% among 290,000; recombinant PHOSPHO1, absorbance phosphatase assay; in the data active = inhibition above about 60%
CHT act confirm – human CHT activation, confirmatory screen. shares compounds with CHT allo act. CHT-expressing cells, membrane potential dye fluorescence (FDSS); % of choline EC20–EC90 response window; HEK293 expressing CHT LV-AA mutant; choline added at its EC20. activation, % at 10 µM. hit rate 91% among 2,500. AID 504833;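 active = primary screen active, with duplicate mean activation above negative control mean plus 3 SD, cut at about 11% in these data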
HEK293 MP dye – counter-screen for CHT activators: effect in parental HEK293 cells. shares compounds with CHT allo act. membrane potential dye fluorescence (FDSS); measured after EC20 choline addition. ratio readout change at 10 µM, hits read low. hit rate 62% among 2,500;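 active = duplicate-averaged ratio beyond 3 SD from buffer wells, up or down, though filed actives are nearly all decreases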
* = called active by the depositor; i = inactive; ? = inconclusive; . = no result shown.

SMILES	HSF1 activator	CHT allo act	Hep lipid drop	HSF1 inh	CHT block	PHOSPHO1 inh	CHT act confirm	HEK293 MP dye
COc1cccc(/C=N/NC(=O)c2ccc(=O)n(C)c2)c1OC	6	6.3*	17	3	i	-14	14*	-32*
O=[N+]([O-])c1ccc(-c2nc(-c3ccncc3)no2)cc1	65*	i	-2	31	i	-5	26*	-36*
Cc1cc[n+](-c2ccccc2)c2ccccc12	-3	7*	12	1	i	28	32*	-44*
Cc1ccc2cc(C(c3nnnn3C3CCCC3)N3CCN(c4ccc(F)cc4)CC3)c(=O)[nH]c2c1 (configuration not stated)	-12	i	18	-4	i	-19	.	.
COc1ccc(NC(=O)c2cc([N+](=O)[O-])ccc2N2CCN(C)CC2)cc1	12	8.4*	-19	-5	i	16	52*	-64*
COc1ccc(-c2c[n+](CC(=O)c3cccs3)c3n2CCC3)cc1	14	i	5	-1	i	28	44*	-31*
O=C(Nc1cc(Cl)ccc1O)c1snnc1-c1ccccc1	-7	i	.	-1	i	28	.	.
CCCCOC(=O)N1CCOCCOCCOCCOCC1	2	i	0	-12	i	4	.	.
O=C(Nc1ccc(Cl)cc1)NC1CCCCNC1=O (configuration not stated)	20	i	-11	3	i	7	.	.
O=S(=O)(c1ccc2c(c1)OCCCO2)N1CCNCC1	-14	i	-10	-9	i	-11	.	.
O=C(O)/C=C/c1cn(-c2ccccc2)nc1-c1cc2ccccc2o1	5	i	-1	-2	i	44	.	.
CCn1nnnc1-c1ccc(OC)c(S(=O)(=O)Nc2ccc(C)c(C)c2)c1	0	i	.	2	i	11	.	.
COc1ccc(-c2c(-c3cc(OC)c(OC)c(OC)c3)noc2C)cn1	-10	6.7*	.	-11	i	4	33*	i
COc1ccc(-c2nc(CS(=O)(=O)CC(=O)NCc3cccc(F)c3)c(C)o2)cc1	-10	i	5	4	i	33	.	.
CC(=O)Nc1ccc(NC(=O)COc2c(C)cc(Br)cc2C)cc1	28	i	-1	6	i	8	.	.
O=C(CN1CCN(c2ccc(F)cc2)CC1)NC(=O)NCc1ccco1	-3	i	-1	3	i	20	.	.
CCCCN(C)CCNC(=O)c1nn(-c2ccc(OC)cc2)c(=O)c2c1c1ccccc1n2C	9	i	-22	1	i	5	29*	-31*
CC(C)C(NC(=O)C(NC(=O)C1OC2OC(C)(C)OC2C2OC(C)(C)OC12)C(C)C)C(=O)O (configuration not stated)	5	i	15	0	i	14	.	.
COC(=O)N/N=C/c1cc(C)n(-c2ccc(F)cc2)c1C	-10	i	-3	-2	i	-18	.	.
CCOc1cc(NC(=O)c2ccco2)c(OCC)cc1NC(=O)c1ccco1	-34	11*	-2	-17	i	42	21*	i
COC(=O)c1ccc(CSc2nc3ccccc3c(=O)n2-c2ccccc2)o1	32	8.6*	-8	10	i	23	19*	i
CCCCCNc1nc(NCCCO)c(C#N)c2c1CN(C)CC2	-5	i	9	-7	i	17	32*	-29*
COc1ccc2nc(N/C(N)=N/C(=S)Nc3c(C)cccc3C)nc(C)c2c1	26	7.1*	-21	11	i	13	50*	-41*
CCOc1ccc2[nH]c(C)c(CN(C)C)c(=O)c2c1	-10	i	.	-11	i	14	53*	-25*
C/C(=N/NC(=O)c1cnccn1)c1ccncc1	33	6.4*	3	9	i	-17	49*	-40*
SMILES	HSF1 activator	CHT allo act	Hep lipid drop	HSF1 inh	CHT block	PHOSPHO1 inh	CHT act confirm	HEK293 MP dye
COc1ccc(N(CC(=O)Nc2ccc(C)cn2)S(=O)(=O)c2c(C)noc2C)cc1	4	6.6*	.	-3	i	27	7	i
COc1ccc(/C=C/C(=O)Nc2ccc(NC(C)=O)cc2)cc1S(=O)(=O)N1CCOCC1	-15	i	-3	-6	i	9	.	.
COc1ccc(C(=O)CCc2ccccc2)c(O)c1	15	i	.	6	i	.	.	.
CCCn1c2c(c(=N)c3c1CCC3)CCC2	-8	6.6*	14	-5	i	-38	59*	-52*
Cc1cc(N(C)NC(=S)Nc2ccccc2)nc(C)n1	15	i	4	0	i	3	.	.
CN1CCN(c2nc3ccccn3c(=O)c2C=C(C#N)C#N)CC1	-5	i	-7	-3	i	-14	50*	-49*
Cc1ccc(O)c(C(=O)c2cnn(C(=O)Cc3csc(C)n3)c2)c1	.	i	.	.	i	3	37*	-43*
CCO[C@H]1OC(C(=O)NCc2nc3ccccc3[nH]2)=C[C@@H](C2CC2)[C@@H]1CCCO	-20	i	?	-10	i	26	26*	i
O=C(NCC(c1ccco1)N1CCc2ccccc21)c1ccccc1Cl (configuration not stated)	7	9.4*	.	-5	i	.	29*	i
COc1ccc(-n2cc(CNC3CCN(C)CC3)c(-c3cccc(F)c3)n2)cc1	-10	i	-12	-5	i	11	.	.
CC(C)CCn1c(CN2CCN(c3cccc(Cl)c3)CC2)nc2c1c(=O)n(C)c(=O)n2C	-8	i	2	-2	i	40	.	.
Cc1ccccc1C(=O)Nc1c2c(nc3ccccc13)CCCC2	-2	i	32	-5	i	-14	.	.
O=C(NCc1ccco1)c1cc(-c2ccccc2)c(N2CCOCC2)s1	21	i	.	6	i	22	.	.
Oc1ccc(N2CCN(c3ccnc4cc(Cl)ccc34)CC2)cc1	2	i	13	-5	i	23	.	.
